From ChEMBL document CHEMBL1687778, “Genetic determinants involved in the susceptibility of Pseudomonas aeruginosa to beta-lactam antibiotics” (2010)
≈ marks a conversion by molar mass, not a printed value.

Columns and labels:
Pseudomonas aeruginosa [1] = test: Antimicrobial activity against Pseudomonas aeruginosa PA14 PA14_06490 harboring mutation in hypothetical protein by Etest method; assay type: functional
In short: (§1)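 Overnight LB cultures (37°C) diluted in sterile 0.85% NaCl to about 1 × 10^7 CFU/ml. 100 µl spread on Mueller-Hinton agar, one Etest strip per plate, 18 h at 37°C. Ceftazidime, imipenem and meropenem tested. Wild-type PA14 plate included in each set. Each mutant verified in triplicate.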

Pseudomonas aeruginosa [2] = test: Antimicrobial activity against Pseudomonas aeruginosa PA14 PA5443 harboring uvrD mutant gene by Etest method; assay type: functional
In short: (§2)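 Etest MIC. Overnight LB cultures at 37°C were diluted in sterile 0.85% NaCl to about 1 × 10^7 CFU/ml. 100 µl was spread on Mueller-Hinton agar, one strip was placed per plate, and plates were incubated at 37°C for 18 h. Equal cell numbers were seeded per plate, and results were verified in triplicate. PA14 wild type was included in each set as a susceptibility control.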

Pseudomonas aeruginosa [3] = test: Antimicrobial activity against Pseudomonas aeruginosa PA14 PA4527 harboring pilC mutant gene by Etest method; assay type: functional; in short: as §2
Pseudomonas aeruginosa [4] = test: Antimicrobial activity against Pseudomonas aeruginosa PA14 PA2128 harboring cupA1 mutant gene by Etest method; assay type: functional; in short: as §1
Pseudomonas aeruginosa [5] = test: Antimicrobial activity against Pseudomonas aeruginosa PA14 PA5288 harboring glnK mutant gene by Etest method; assay type: functional; in short: as §2
Pseudomonas aeruginosa [6] = test: Antimicrobial activity against Pseudomonas aeruginosa PA14 PA0958 harboring oprD mutant gene by Etest method; assay type: functional; in short: as §1
Pseudomonas aeruginosa [7] = test: Antimicrobial activity against Pseudomonas aeruginosa PA14 PA3721 harboring nalC mutant gene by Etest method; assay type: functional; in short: as §2
Pseudomonas aeruginosa [8] = test: Antimicrobial activity against Pseudomonas aeruginosa harboring pBBR1MCS-3 expressing mucD mutant gene by Etest method
Pseudomonas aeruginosa [9] = test: Antimicrobial activity against Pseudomonas aeruginosa PA14 PA3141 harboring wbpM mutant gene by Etest method; assay type: functional; in short: as §1
Pseudomonas aeruginosa [10] = test: Antimicrobial activity against Pseudomonas aeruginosa PA14 PA4748 harboring tpiA mutant gene by Etest method; assay type: functional; in short: as §2
Pseudomonas aeruginosa [11] = test: Antimicrobial activity against wild type Pseudomonas aeruginosa PA14 by Etest method; assay type: functional; in short: as §2
Pseudomonas aeruginosa [12] = test: Antimicrobial activity against Pseudomonas aeruginosa PA14 PA3259 harboring mutation in conserved hypothetical protein by Etest method; assay type: functional; in short: as §2
Pseudomonas aeruginosa [13] = test: Antimicrobial activity against Pseudomonas aeruginosa PA14 PA1011 harboring mutation in putative lipoprotein by Etest method; assay type: functional; in short: as §1
Pseudomonas aeruginosa [14] = test: Antimicrobial activity against Pseudomonas aeruginosa PA14 PA5002 harboring mutation in hypothetical protein by Etest method; assay type: functional; in short: as §2
Pseudomonas aeruginosa [15] = test: Antimicrobial activity against Pseudomonas aeruginosa PA14 PA5003 harboring mutation in conserved hypothetical protein by Etest method; assay type: functional; in short: as §2
Pseudomonas aeruginosa [16] = test: Antimicrobial activity against Pseudomonas aeruginosa harboring pBBR-mucD complemented gene by Etest method
Pseudomonas aeruginosa [17] = test: Antimicrobial activity against Pseudomonas aeruginosa PA14 PA5000 harboring wapR mutant gene by Etest method; assay type: functional; in short: as §2
Pseudomonas aeruginosa [18] = test: Antimicrobial activity against Pseudomonas aeruginosa PA14 PA2970 harboring rpmF mutant gene by Etest method; assay type: functional; in short: as §1
Pseudomonas aeruginosa [19] = test: Antimicrobial activity against Pseudomonas aeruginosa PA14 PA14_07490/07510 harboring mutation in intergenic region by Etest method; assay type: functional; in short: as §1
Pseudomonas aeruginosa [20] = test: Antimicrobial activity against Pseudomonas aeruginosa PA14 PA0766 harboring mucD mutant gene by Etest method; assay type: functional; in short: as §1
Pseudomonas aeruginosa [21] = test: Antimicrobial activity against Pseudomonas aeruginosa PA14 PA4753 harboring mutation in putative RNA-binding protein by Etest method; assay type: functional; in short: as §2
Pseudomonas aeruginosa [22] = test: Antimicrobial activity against Pseudomonas aeruginosa PA14 PA3704 harboring wspE mutant gene by Etest method; assay type: functional; in short: as §2
Pseudomonas aeruginosa [23] = test: Antimicrobial activity against Pseudomonas aeruginosa PA14 PA4005 harboring mutation in conserved hypothetical protein by Etest method; assay type: functional; in short: as §2
Pseudomonas aeruginosa [24] = test: Antimicrobial activity against Pseudomonas aeruginosa PA14 PA4088 harboring mutation in putative aminotransferase by Etest method; assay type: functional; in short: as §2
Pseudomonas aeruginosa [25] = test: Antimicrobial activity against Pseudomonas aeruginosa PA14 PA0770 harboring rnc mutant gene by Etest method; assay type: functional; in short: as §1
Pseudomonas aeruginosa [26] = test: Antimicrobial activity against Pseudomonas aeruginosa PA14 PA14_43090 harboring mutation in hypothetical protein by Etest method; assay type: functional; in short: as §1
Pseudomonas aeruginosa [27] = test: Antimicrobial activity against Pseudomonas aeruginosa harboring pBBR-algU complemented gene by Etest method
Pseudomonas aeruginosa [28] = test: Antimicrobial activity against Pseudomonas aeruginosa PA14 PA3800 harboring mutation in conserved hypothetical protein by Etest method; assay type: functional; in short: as §2
Pseudomonas aeruginosa [29] = test: Antimicrobial activity against Pseudomonas aeruginosa PA14 PA3649 harboring mutation in putative membrane-associated zinc metalloprotease by Etest method; assay type: functional; in short: as §2
Pseudomonas aeruginosa [30] = test: Antimicrobial activity against Pseudomonas aeruginosa PA14 PA3589 harboring mutation in acetyl-coenzyme A (CoA) acetyltransferase (thiolase) by Etest method; assay type: functional; in short: as §2
Pseudomonas aeruginosa [31] = test: Antimicrobial activity against Pseudomonas aeruginosa PA14 PA2023 harboring galU mutant gene by Etest method; assay type: functional; in short: as §1
Pseudomonas aeruginosa [32] = test: Antimicrobial activity against Pseudomonas aeruginosa harboring algU mutant gene by Etest method; assay type: functional; in short: as §2
Pseudomonas aeruginosa [33] = test: Antimicrobial activity against Pseudomonas aeruginosa PA14 PA0764 harboring mucB mutant gene by Etest method; assay type: functional; in short: as §1
Pseudomonas aeruginosa [34] = test: Antimicrobial activity against Pseudomonas aeruginosa PA14 PA1483 harboring cycH mutant gene by Etest method; assay type: functional; in short: as §1
Pseudomonas aeruginosa [35] = test: Antimicrobial activity against Pseudomonas aeruginosa PA14 PA14_23430 harboring mutation in putative heparinase by Etest method; assay type: functional; in short: as §1

**Q.** For C[C@@H](O)[C@H]1C(=O)N2C(C(=O)O)=C(SCCNC=N)C[C@H]12 [IMIPENEM ANHYDROUS], which MIC (Pseudomonas aeruginosa [1]) is on record?
**A.** The MIC was 0.38 µg/mL (≈ 1.27 µM).

**Q.** And the MIC (Pseudomonas aeruginosa [2])?
**A.** Its MIC is 0.5 µg/mL (≈ 1.67 µM).

**Q.** What about the MIC (Pseudomonas aeruginosa [3]) of the same compound?
**A.** The MIC was 0.38 µg/mL (≈ 1.27 µM).

**Q.** And the MIC (Pseudomonas aeruginosa [4])?
**A.** The MIC was 0.38 µg/mL (≈ 1.27 µM).

**Q.** And the MIC (Pseudomonas aeruginosa [5])?
**A.** The MIC was 0.25 µg/mL (≈ 0.835 µM).

**Q.** And the MIC (Pseudomonas aeruginosa [6])?
**A.** Its MIC is 2 µg/mL (≈ 6.68 µM).

**Q.** What about the MIC (Pseudomonas aeruginosa [7]) of the same compound?
**A.** Its MIC is 0.5 µg/mL (≈ 1.67 µM).

**Q.** What about the MIC (Pseudomonas aeruginosa [8]) of the same compound?
**A.** The MIC was 0.25 µg/mL (≈ 0.835 µM).

**Q.** What about the MIC (Pseudomonas aeruginosa [9]) of the same compound?
**A.** The MIC was 0.5 µg/mL (≈ 1.67 µM).

**Q.** What about the MIC (Pseudomonas aeruginosa [10]) of the same compound?
**A.** Its MIC is 0.38 µg/mL (≈ 1.27 µM).

**Q.** What about the MIC (Pseudomonas aeruginosa [11]) of the same compound?
**A.** The MIC was 0.5 µg/mL (≈ 1.67 µM).

**Q.** What about the MIC (Pseudomonas aeruginosa [12]) of the same compound?
**A.** Its MIC is 0.5 µg/mL (≈ 1.67 µM).

**Q.** And the MIC (Pseudomonas aeruginosa [13])?
**A.** The MIC was 0.5 µg/mL (≈ 1.67 µM).

**Q.** What about the MIC (Pseudomonas aeruginosa [14]) of the same compound?
**A.** The MIC was 0.38 µg/mL (≈ 1.27 µM).

**Q.** And the MIC (Pseudomonas aeruginosa [15])?
**A.** Its MIC is 0.5 µg/mL (≈ 1.67 µM).

**Q.** And the MIC (Pseudomonas aeruginosa [16])?
**A.** The MIC was 0.5 µg/mL (≈ 1.67 µM).

**Q.** And the MIC (Pseudomonas aeruginosa [17])?
**A.** Its MIC is 0.5 µg/mL (≈ 1.67 µM).

**Q.** And the MIC (Pseudomonas aeruginosa [18])?
**A.** The MIC was 0.5 µg/mL (≈ 1.67 µM).

**Q.** What about the MIC (Pseudomonas aeruginosa [19]) of the same compound?
**A.** The MIC was 0.5 µg/mL (≈ 1.67 µM).

**Q.** And the MIC (Pseudomonas aeruginosa [20])?
**A.** Its MIC is 0.25 µg/mL (≈ 0.835 µM).

**Q.** And the MIC (Pseudomonas aeruginosa [21])?
**A.** The MIC was 0.5 µg/mL (≈ 1.67 µM).

**Q.** And the MIC (Pseudomonas aeruginosa [22])?
**A.** The MIC was 0.5 µg/mL (≈ 1.67 µM).

**Q.** And the MIC (Pseudomonas aeruginosa [23])?
**A.** The MIC was 0.064 µg/mL (≈ 0.214 µM).

**Q.** And the MIC (Pseudomonas aeruginosa [24])?
**A.** The MIC was 0.38 µg/mL (≈ 1.27 µM).

**Q.** What about the MIC (Pseudomonas aeruginosa [25]) of the same compound?
**A.** The MIC was 0.75 µg/mL (≈ 2.51 µM).

**Q.** What about the MIC (Pseudomonas aeruginosa [26]) of the same compound?
**A.** Its MIC is 0.38 µg/mL (≈ 1.27 µM).

**Q.** And the MIC (Pseudomonas aeruginosa [27])?
**A.** The MIC was 0.5 µg/mL (≈ 1.67 µM).

**Q.** What about the MIC (Pseudomonas aeruginosa [28]) of the same compound?
**A.** The MIC was 0.38 µg/mL (≈ 1.27 µM).

**Q.** And the MIC (Pseudomonas aeruginosa [29])?
**A.** The MIC was 0.25 µg/mL (≈ 0.835 µM).

**Q.** What about the MIC (Pseudomonas aeruginosa [30]) of the same compound?
**A.** Its MIC is 0.5 µg/mL (≈ 1.67 µM).

**Q.** What about the MIC (Pseudomonas aeruginosa [31]) of the same compound?
**A.** The MIC was 0.094 µg/mL (≈ 0.314 µM).

**Q.** What about the MIC (Pseudomonas aeruginosa [32]) of the same compound?
**A.** The MIC was 0.38 µg/mL (≈ 1.27 µM).

**Q.** What about the MIC (Pseudomonas aeruginosa [33]) of the same compound?
**A.** The MIC was 0.25 µg/mL (≈ 0.835 µM).

**Q.** And the MIC (Pseudomonas aeruginosa [34])?
**A.** Its MIC is 0.5 µg/mL (≈ 1.67 µM).

**Q.** And the MIC (Pseudomonas aeruginosa [35])?
**A.** The MIC was 0.38 µg/mL (≈ 1.27 µM).
